The subject of series [1] is PBMC. The experiment in a line: Immunomodulatory effect in human PBMC cells assessed as increase in LPS-induced TNF-alpha release at 20.2 uM after 24 hrs by sandwich ELISA. In kind it is functional, cell-based. A general note: An ELISA detects its analyte on a solid surface through an enzyme-linked reagent.
Series [2] deals with THP-1. The experiment in a line: Immunomodulatory effect in human THP1 cells assessed as increase in LPS-induced TNF-alpha release after 24 hrs by sandwich ELISA relative to LPS. Type of series: functional, cell-based. The essentials: (§1)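 THP-1 cells at 10⁶ cells/ml in RPMI 1640 with 10% heat-inactivated FCS. Co-incubated 24 h with compound (0.2–200 µM) plus E. coli 0127:B8 LPS 1 ng/ml, DMSO vehicle ≤0.2% final. TNF-α in supernatant expressed as % of LPS-induced release, mean ± SD of 6 samples.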

Series [3] deals with PBMC. The experiment in a line: Cytotoxicity against human PBMC assessed as LDH release at 20.2 uM. In kind it is cell-based. (In general: LDH in the medium is a marker of cell lysis.)
Series [4] relates to THP-1. The experiment in a line: Toxicity in human THP1 cells assessed TNF-alpha release at 20.2 uM after 3 to 24 hrs by sandwich ELISA. In kind it is cell-based. The following applies: thp-1, 20.2 µM. The procedure, abridged:
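Time course in THP-1 cells, with release sampled at 3, 8 and 24 h. Cells co-incubated with test agent and 1 ng/ml LPS. Co-incubation was compared with preincubation.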

The subject of series [5] is THP-1. The experiment in a line: Cytotoxicity against human THP1 cells assessed as LDH release at 20.2 uM. In kind it is cell-based. The following applies: thp-1, 20.2 µM. The procedure, abridged:
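LDH leakage into the medium used as the cytotoxicity read-out, taken at the highest concentration tested.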

The subject of series [6] is THP-1. The experiment in a line: Immunomodulatory effect in human THP1 cells assessed as increase in LPS-induced TNF-alpha release at 20.2 uM after 24 hrs by sandwich ELISA relative to LPS. Type of series: functional. The procedure, abridged: as §1
Series [7] has as its system THP-1. The experiment in a line: Immunomodulatory effect in human THP1 cells assessed as increase in LPS-induced TNF-alpha release at 0.2 uM after 24 hrs by sandwich ELISA relative to LPS. Type of series: functional. The procedure, abridged:
as §1

For series [8], the system named is THP-1. The experiment in a line: Immunomodulatory effect in human THP1 cells assessed as increase in LPS-induced TNF-alpha release at 2 uM after 24 hrs by sandwich ELISA relative to LPS. In kind it is functional. The procedure, abridged: as §1
Series [9] concerns THP-1. The experiment in a line: Toxicity in human THP1 cells assessed TNF-alpha release at 20.2 uM after 24 hrs by sandwich ELISA. In kind it is cell-based. Particulars: thp-1, 24 h. The procedure, abridged: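 THP-1 in supplemented RPMI 1640 co-incubated 24 h with 20.2 µM compound and 1 ng/ml LPS, DMSO ≤0.2%. TNF-α release expressed as % of the LPS-only response, mean ± SD of 6 samples, Mann-Whitney U test.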

Series [10] relates to THP-1. The experiment in a line: Immunomodulatory effect in human THP1 cells assessed as increase in LPS-induced TNF-alpha release at 200 uM after 24 hrs by sandwich ELISA relative to LPS. Type of series: functional. The procedure, abridged:
as §1

Series [11] has as its system PBMC. The experiment in a line: Immunomodulatory effect in human PBMC cells assessed as decrease in LPS-induced IL-10 release at 20.2 uM after 18 hrs by flow cytometry analysis relative to LPS. In kind it is functional. Also on record: scale not given: the % may be the effect or the level left. The procedure, abridged: (§2)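 Human PBMC isolated from healthy-donor buffy coats on a Ficoll-Paque gradient. Cultured in RPMI 1640 with 10% heat-inactivated FCS, 2 mM L-glutamine and 50 µM 2-mercaptoethanol. 0.5 × 10⁶ cells exposed to 20.2 µM compound plus 10 ng/ml LPS, DMSO ≤0.1%, for 18 h at 37 °C in 5% CO₂. Supernatant cytokines measured by flow cytometric bead assay. Values are % of LPS alone, mean ± SD of 4 samples, two donors.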
Background: Flow cytometry measures light scatter and fluorescence of single cells or particles in a stream.

Series [12] relates to PBMC. The experiment in a line: Immunomodulatory effect in human PBMC cells assessed as LPS-induced IL1-beta release at 20.2 uM after 18 hrs by flow cytometry analysis relative to LPS. Type of series: functional. The essentials: as §2
The subject of series [13] is PBMC. The experiment in a line: Immunosuppressive effect in human PBMC cells assessed as […] in […]/ionomycin-induce IL1-beta release at 20.2 uM after 18 hrs by flow cytometry analysis relative to PMA and ionomycin. In kind it is functional. The essentials: (§3)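 PBMC prepared from donor buffy coat on Ficoll-Paque and kept in supplemented RPMI 1640. Cells (0.5 × 10⁶) given 20.2 µM compound with PMA 3.33 ng/ml and ionomycin 500 nM (final) for 18 h at 37 °C, 5% CO₂. Supernatant IL-1β, IL-6, IL-8, IL-10 and TNF-α read by flow cytometry. Expressed relative to PMA/ionomycin alone, mean ± SD of 4 samples, two donors.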

In series [14] the test system is PBMC. The experiment in a line: Immunomodulatory effect in human PBMC cells assessed as decrease in LPS-induced IL-8a release at 20.2 uM after 18 hrs by flow cytometry analysis relative to LPS. Also on record: scale not given: the % may be the effect or the level left. Type of series: functional. The essentials: as §2
Series [15] concerns PBMC. The experiment in a line: Immunomodulatory effect in human PBMC cells assessed as increase in LPS-induced TNFalpha release at 20.2 uM after 18 hrs by flow cytometry analysis relative to LPS. Type of series: functional. The procedure, abridged:
as §2

The subject of series [16] is PBMC. The experiment in a line: Immunosuppressive effect in human PBMC cells assessed as […] in […]/ionomycin-induce IL-6 release at 20.2 uM after 18 hrs by flow cytometry analysis relative to PMA and ionomycin. In kind it is functional. The procedure, abridged: as §3
The subject of series [17] is PBMC. The experiment in a line: Immunosuppressive effect in human PBMC cells assessed as […] in […]/ionomycin-induce IL-8a release at 20.2 uM after 18 hrs by flow cytometry analysis relative to PMA and ionomycin. Type of series: functional. The essentials: as §3
Series [18] deals with PBMC. The experiment in a line: Immunosuppressive effect in human PBMC cells assessed as […] in […]/ionomycin-induce TNFalpha release at 20.2 uM after 18 hrs by flow cytometry analysis relative to PMA and ionomycin. In kind it is functional. The essentials:
as §3

Series [19] relates to PBMC. The experiment in a line: Immunosuppressive effect in human PBMC cells assessed as […] in […]/ionomycin-induce IL-10 release at 20.2 uM after 18 hrs by flow cytometry analysis relative to PMA and ionomycin. Type of series: functional. The procedure, abridged: as §3
For series [20], the system named is PBMC. The experiment in a line: Immunomodulatory effect in human PBMC cells assessed as decrease in LPS-induced IL-6 release at 20.2 uM after 18 hrs by flow cytometry analysis relative to LPS. In kind it is functional. Set-up: scale not given: the % may be the effect or the level left. The essentials:
as §2

The structures appear in SMILES notation. Calls of active or inactive are those of the source. The rule behind the calls is not given here.

On to `CC(=O)N[C@H]1C(O)O[C@H](CO)[C@@H](O)[C@@H]1O[C@H](C)C(=O)N[C@@H](C)C(=O)N[C@H](CCC(=O)O)C(N)=O` (stereo partly drawn) [MURAMYL DIPEPTIDE], for which the result in the series on PBMC [1] was Active. The Activity entry was “Dose-dependent effect” in the series with THP-1 [2]; “Non-toxic” with PBMC [3]; “Non-toxic” in the series on THP-1 [4]; “Non-toxic” in the series with THP-1 [5]; 187.4% in the series on THP-1 [6]; 108% in the series on THP-1 [7]. Moreover, the Activity in the series on THP-1 [8] is 171.8%; in the series with THP-1 [9], “Non-toxic”; in the series with THP-1 [10], 306.8%.
With `C[C@H](NC(=O)CNC(=O)c1cc2ccccc2[nH]1)C(=O)N[C@H](CCC(=O)O)C(=O)O`, the Activity in the series on PBMC [11] was 68.5%; with PBMC [12], 78%; with PBMC [13], 96.5%; with PBMC [3], “Non-toxic”; in the series with PBMC [14] it was 95.5%; with PBMC [15], 103.5%. The Activity with PBMC [16] is recorded as 42.5%; in the series with PBMC [17] it was 90%; in the series with PBMC [18], 63.5%; in the series on THP-1 [5], “Non-toxic”; in the series with THP-1 [6] it was 118.5%; with PBMC [19], 75.8%. In addition, the Activity result in the series with THP-1 [9] is on record as “Non-toxic”; in the series on PBMC [20], 76.8%.
`C[C@H](NC(=O)CNC(=O)c1cc2ccccc2[nH]1)C(=O)N[C@H](CCC(=O)O)C(N)=O`: the Activity in the series with PBMC [11] is given as 71.5%; in the series with PBMC [12], 90.5%; with PBMC [13] it was 91.5%; in the series on PBMC [3], “Non-toxic”; in the series with PBMC [14] it was 98.5%; with PBMC [15] it was 101%. In addition, the Activity is on record as 76% in the series with PBMC [16]; 98.5% with PBMC [17]; 93.5% in the series on PBMC [18]; “Non-toxic” with THP-1 [5]; 126.2% with THP-1 [6]; 102% with PBMC [19]. Further, the Activity result is listed as “Non-toxic” in the series with THP-1 [9] and 74% in the series on PBMC [20].

The values above are taken from ChEMBL document CHEMBL1821722, “Design, synthesis and biological evaluation of novel desmuramyldipeptide analogs” (Eur J Med Chem, 2011).
